The list is not random: actives were taken first. Their share in the collection is about 3.1%.
MEKK2 WT-MEK5: raises or lowers MEK5 binding to wildtype human MEKK2 PB1 domain. 1.1% of 290,000 active. Q9Y2U5. binding response (% of control), % at 10 µM. AID 1531. bead flow cytometry, Alexa488-MEK5 binding to MEKK2 WT; actives lie on both sides; in the data active means binding response below about 67% or above about 130%; inconclusive means no clear call, values can overlap the other calls; inactive means in between
MEKK3 PB1 HTS: MEKK3-MEK5 PB1 interaction, increase or decrease; binding response (% of control), % at 10 µM; 1.4% of 290,000 active; AID 1529; bead-based flow cytometry, Alexa488-MEK5 binding to MEKK3; actives lie on both sides; 0 = blocked by unlabeled MEK5, 100 = vehicle; Q99759;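 active means binding response more than 3 SD above or below the average of its plate-row segment, actives on both sides; inconclusive means wells at one plate position flagged as instrument error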;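 further: Alexa488 bead fluorescence after subtracting the streptavidin-only scavenger bead signal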
Target sequence (Q99759 whole entry, looked up): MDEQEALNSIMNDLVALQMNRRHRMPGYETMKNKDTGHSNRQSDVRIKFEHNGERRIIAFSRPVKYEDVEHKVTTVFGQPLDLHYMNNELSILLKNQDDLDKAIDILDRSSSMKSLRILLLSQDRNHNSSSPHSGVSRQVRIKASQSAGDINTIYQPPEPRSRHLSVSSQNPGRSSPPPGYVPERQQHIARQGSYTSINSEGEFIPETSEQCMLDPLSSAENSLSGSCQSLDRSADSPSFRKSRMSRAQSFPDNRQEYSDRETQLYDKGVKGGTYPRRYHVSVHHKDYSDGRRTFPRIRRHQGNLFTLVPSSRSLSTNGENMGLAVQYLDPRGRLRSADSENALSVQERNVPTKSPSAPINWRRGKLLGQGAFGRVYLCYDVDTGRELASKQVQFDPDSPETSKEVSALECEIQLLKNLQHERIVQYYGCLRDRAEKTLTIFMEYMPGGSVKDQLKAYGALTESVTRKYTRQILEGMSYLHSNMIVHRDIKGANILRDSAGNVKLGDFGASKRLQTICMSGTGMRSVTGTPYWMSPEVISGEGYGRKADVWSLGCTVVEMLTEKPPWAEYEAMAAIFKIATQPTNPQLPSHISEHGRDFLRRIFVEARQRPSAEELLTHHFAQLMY
PREPL inhibitor: inhibits the human prolyl oligopeptidase-like enzyme; Q4J6C6; recombinant PREPL, fluorescence polarization activity-based probe; inhibition, % at 5.96 µM; 0.68% of 320,000 active; AID 2751; in the data active means inhibition above about 43%;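 further: 0% = enzyme with DMSO and 100% = wells lacking enzyme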
MEKK2mut PB1 HTS: signal of MEK5 binding to mutant human MEKK2 PB1 domain; bead flow cytometry, Alexa488-MEK5 binding to MEKK2 mutant; percent response, % at 10 µM; 0.35% of 290,000 active; AID 1530; in the data active means percent response above about 24%, passing the limit was not always enough
Apaf1 inhib: blocks human Apaf-1 apoptosome activity. O14727. reconstituted apoptosome caspase-3 activity, DEVD-Rh110 fluorescence. inhibition, % at 20 µM. 0.71% of 330,000 active; active means inhibition of at least 40% at 20 µM;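 further: plate controls were DMSO wells for no effect and DEVD-CHO caspase inhibitor wells for full effect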
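Material: biochemical Apaf-1 apoptosome reconstitution. Medium: Hepes buffer, pH 7.5. Also added: cytochrome c activation, bis-DEVD rhodamine 110 substrate. Timing: 30 min compound preincubation, 50 min activation, room temperature. Measured by: rhodamine 110 fluorescence at Ex 480/Em 540 nm.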
UBC13 inh: blocks human UBC13 polyubiquitin chain formation; AID 485273; inhibition, % at 20 µM; P61088; TR-FRET; 0.47% of 330,000 active; in the data active means inhibition above about 45%, passing the limit was not always enough; inconclusive means no clear call, values can overlap the other calls
Casp3 UBC13 ctr: caspase-3 inhibition (UBC13 counter-screen). inhibition, % at 20 µM. shares compounds with UBC13 inh. Recombinant caspase-3, Caspase-Glo 3/7 luminescence, 60 min. 4% of 1,400 active. AID 488856;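 active means mean inhibition across replicates above about 26%, limit read from the data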;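 further: plate controls were DMSO with caspase-3 for no effect and DMSO wells lacking enzyme for full effect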
UBC13 confirm: human UBC13 polyubiquitin inhibition, confirmed. shares compounds with UBC13 inh. UBC13 polyubiquitination, TR-FRET, biochemical. inhibition, % at 10 µM. 68% of 1,400 active. AID 488859; in the data active means inhibition above about 45%; inconclusive means no clear call, values can overlap the other calls
The depositor's hits bear a star; ? = inconclusive; / = not tested or not shown; [ ] = dose if it differs, or a comment.

SMILES | MEKK2 WT-MEK5 | MEKK3 PB1 HTS | PREPL inhibitor | MEKK2mut PB1 HTS | Apaf1 inhib | UBC13 inh | Casp3 UBC13 ctr | UBC13 confirm
Nc1nc(Cl)nc2ccc(Br)cc12 | 89.0 | 93.0 | -1.2 | -2.0 | -2.7 | 49.4* | -2.7 | ?
NCCCC[C@@H](C(=O)N1CCNCC1)n1cc(CN)nn1 | / | / | -8.2 | / | 1.3 | 59.8* | 2.8 | 46.6*
CCCCc1ccc(/C=C(\C#N)C(N)=S)s1 | 5.0* | 108.0 | / | 5.0 | 19.3 | 52.8* | 0.7 | 58.6*
Cc1csc(SCc2ccc(C(=O)O)cc2)n1 | 102.0 | 100.0 | -7.0 | -1.0 | -0.7 | 4.0 | / | /
CCC1CCCCN1CCCNC(=O)CCC(=O)N1CCOc2ccccc21 (centres undefined) | 105.0 | 102.0 | -6.2 | 3.0 | 3.2 | 2.8 | / | /
Cc1onc(-c2ccccc2)c1C(=O)OCC(=O)N1CCN(c2ccccc2)CC1 | / | / | -4.1 | / | 11.0 | 0.5 | / | /
CCC(=O)NC(=S)NNC(=O)c1ccc(NC(=O)c2ccccc2)cc1 | 100.0 | 97.0 | -3.5 | -7.0 | -8.1 | 70.7* | 12.5 | 91.2*
CCc1sc(C(=O)Nc2cc(S(=O)(=O)N3CCOCC3)ccc2OC)cc1C | / | / | 10.3 | / | 10.2 | 6.4 | / | /
c1ccc(CCC2CCCCN2Cc2nc(-c3ccc4c(c3)OCO4)no2)nc1 (centres undefined) | 108.0 | 105.0 | 3.4 | 12.0 | 0.5 | -1.0 | / | /
COc1ccc(C(=O)Nn2c(SCC(=O)c3ccc(Cl)cc3)nc3ccccc3c2=O)cc1 | 87.0 | 93.0 | 1.8 | -8.0 | 3.3 | 50.0* | -0.4 | 56.0*
CC1CCCC(NC(=S)NC(=O)c2ccco2)C1C (centres undefined) | / | / | 6.0 | / | 13.5 | 1.9 | / | /
Cc1nc2nc(NC(=O)c3ccco3)nn2c(C)c1Cl | 111.0 | 104.0 | 3.5 | 8.0 | -6.8 | 12.0 | / | /
COc1ccc2c(c1)c(C(C)=O)c(C)n2-c1ccccc1OC | / | / | 7.6 | / | 5.4 | -0.9 | / | /
Cc1ccc(-n2ncc3c(SCC(N)=O)ncnc32)cc1C | 104.0 | 102.0 | / | 2.0 | 4.2 | 2.4 | / | /
Cc1ccc(-c2csc3nc(SCC(=O)N(C)C)n(Cc4ccccc4)c(=O)c23)cc1 | 94.0 | 106.0 | 38.5 | 3.0 | 16.2 | 1.2 | / | /
COc1ccc(OCC(=O)NNC(=S)NC(=O)c2ccc([N+](=O)[O-])cc2)cc1 | 100.0 | 102.0 | -2.0 | 3.0 | -11.5 | 60.1* | -1.0 | 30.9
O=C(Cn1nc(-c2nn(CC(=O)c3ccccc3)c3[n+]2CCCCC3)[n+]2c1CCCCC2)c1ccccc1 | 110.0 | 99.0 | 39.4 | 6.0 | -7.3 | 78.1* | 1.8 | 13.2
COc1cccc(CC2(CO)CCCN(Cc3ccc(C)s3)C2)c1 (centres undefined) | 109.0 | 104.0 | 20.0 | 1.0 | 7.1 | 5.2 | / | /
CCCCC(=O)NC(=S)NNC(=O)c1ccc(OC)cc1 | 111.0 | 105.0 | 0.8 | 3.0 | -24.1 | 68.6* | 1.9 | 40.8
CCN1C(=O)c2cccc3c(NC(=O)c4ccc(S(=O)(=O)N5CCOCC5)cc4)ccc1c23 | 100.0 | 99.0 | 10.1 | -4.0 | 6.6 | 69.7* | -1.7 | 83.1*
C=CCCN(Cc1ccccc1)S(=O)(=O)c1cc(Br)ccc1Br | / | / | -4.9 | / | 12.7 | 7.3 | / | /
CCN1C(=O)c2cccc3c(NC(=O)c4ccc(S(=O)(=O)N(C)C)cc4)ccc1c23 | 103.0 | 108.0 | -6.4 | 8.0 | 3.8 | 62.5* | 0.1 | 76.4*
O=[N+]([O-])c1cccc(-c2c(-c3ccccc3)ncc3ccc(F)cc23)c1 | / | / | 7.8 | / | 11.2 | 9.3 | / | /
O=C(O)CNC(=O)c1ccc(NC(=O)/C(=C/c2ccccc2)NC(=O)c2ccco2)cc1 | 101.0 | 95.0 | 6.2 | 1.0 | -3.5 | 4.6 | / | /
Cc1ccc(NC(=S)N/N=C2\CCCCC2C)cc1 (centres undefined) | 100.0 | 103.0 | -4.9 | 0.0 | -0.7 | 5.4 | / | /
CCCCn1c(=O)[nH]c(=O)c2c1nc(-c1ccc(C#N)cc1)n2C1CCCC1 | / | / | 9.9 | / | 18.6 | 78.5* | -4.2 | 68.0*

Assay outcomes as filed in PubChem BioAssay.
